Experimental data published in ChEMBL document CHEMBL3045743, “Synthesis and herbicidal activity of isoindoline-1,3-dione substituted benzoxazinone derivatives containing a carboxylic ester group” (J Agric Food Chem, 2009).

How the values were obtained:
Abutilon theophrasti [1] = assay: Pre-emergence herbicidal activity against Abutilon theophrasti (velvetleaf) assessed as growth inhibition at 75 g.a.i./ha applied 24 hr after seeds were sown measured after 15 days; assay type: functional; conditions: read-out: GI
Summary of the method: (§1)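 Weeds sown 5 mm deep in pots of greenhouse clay soil (pH 6.5, 37.5% clay, CEC 12.9 cmol/kg) and grown at 22-25 °C. Water-diluted formulation was applied pre-emergence 24 h after sowing. Untreated and DMF solvent controls were included. Growth inhibition was visually rated in % against untreated controls after 15 days, as the mean of triplicates.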

Abutilon theophrasti [2] = assay: Pre-emergence herbicidal activity against Abutilon theophrasti (velvetleaf) assessed as growth inhibition at 7.5 g.a.i./ha applied 24 hr after seeds were sown measured after 15 days; assay type: functional; conditions: read-out: GI; summary of the method: as §1
Abutilon theophrasti [3] = assay: Pre-emergence herbicidal activity against Abutilon theophrasti (velvetleaf) assessed as growth inhibition at 37.5 g.a.i./ha applied 24 hr after seeds were sown measured after 15 days; assay type: functional; conditions: read-out: GI; summary of the method: as §1
Setaria viridis [4] = assay: Post-emergence herbicidal activity against Setaria viridis (green foxtail) assessed as growth inhibition at 37.5 g.a.i./ha applied at one-leaf stage measured after 15 days; assay type: functional; conditions: 360 h, read-out: GI
Summary of the method: (§2)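 Pot-grown weeds sown 5 mm deep in greenhouse clay soil (pH 6.5, 1.7% organic matter, CEC 12.9 cmol/kg) at 22-25 °C. Stock diluted with water and sprayed post-emergence: dicots at 2-leaf stage, monocots at 1-leaf stage. Untreated and DMF solvent controls were included. % growth inhibition was scored visually versus untreated controls after 15 days. Triplicates averaged.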

Gossypium [5] = assay: Phytotoxicity against Gossypium (cotton) assessed as growth inhibition at 150 g.a.i/ha pre-emergent application measured after 15 days by greenhouse crop selectivity assay; assay type: organism-based; conditions: in vivo, other, 360 h
Summary of the method: (§3)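 Pre-emergence greenhouse crop selectivity test on pot-grown plants in clay soil (pH 6.5, 1.7% organic matter, 37.5% clay, CEC 12.9 cmol/kg). Stock solutions were diluted with water and applied at 300, 150, 75 or 37.5 g a.i./ha, in triplicate. After 15 days, phytotoxicity was scored visually against untreated controls as % crop growth inhibition, averaged over the triplicates.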

[6] = test system: Brassica rapa subsp. oleifera; assay: Phytotoxicity against Brassica rapa subsp. oleifera assessed as growth inhibition at 150 g.a.i/ha pre-emergent application measured after 15 days by greenhouse crop selectivity assay; assay type: functional; conditions: pre-emergence, 360 h, read-out: GI
Summary of the method: (§4)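 Pot-grown crop in greenhouse clay soil (pH 6.5, 1.7% organic matter, 37.5% clay, CEC 12.9 cmol/kg). Stock diluted with water and applied pre-emergence at 300, 150, 75 or 37.5 g a.i./ha. Cultivated 15 days, then phytotoxicity scored visually as % growth inhibition versus untreated controls. Triplicate treatments, averaged.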

Chenopodium album [7] = assay: Post-emergence herbicidal activity against Chenopodium album assessed as growth inhibition at 75 g.a.i./ha applied at two-leaf stage measured after 15 days; assay type: functional; conditions: 360 h, read-out: GI; summary of the method: as §2
Abutilon theophrasti [8] = assay: Post-emergence herbicidal activity against Abutilon theophrasti (velvetleaf) assessed as growth inhibition at 37.5 g.a.i./ha applied at two-leaf stage measured after 15 days; assay type: functional; conditions: 360 h, read-out: GI; summary of the method: as §2
Amaranthus = assay: Pre-emergence herbicidal activity against Amaranthus ascendens assessed as growth inhibition at 75 g.a.i./ha applied 24 hr after seeds were sown measured after 15 days; assay type: functional; conditions: read-out: GI; summary of the method: as §1
Setaria viridis [9] = assay: Pre-emergence herbicidal activity against Setaria viridis (green foxtail) assessed as growth inhibition at 7.5 g.a.i./ha applied 24 hr after seeds were sown measured after 15 days; assay type: functional; conditions: read-out: GI
Summary of the method: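 Secondary pre-emergence test run at 7.5, 15 and 37.5 g a.i./ha on pot-grown weeds in a greenhouse at 22-25 °C. Seeds sown 5 mm deep in clay soil (pH 6.5, 1.7% organic matter, CEC 12.9 cmol/kg). Stock diluted with water and applied 24 h after sowing. Done in triplicate; visual % growth inhibition vs untreated after 15 days, averaged.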

Arachis hypogaea = assay: Phytotoxicity against Arachis hypogaea (peanut) assessed as growth inhibition at 7.5 to 60 g.a.i/ha post-emergent application measured after 15 days by greenhouse crop selectivity assay; assay type: organism-based; conditions: in vivo, other, 360 h
Summary of the method: (§5)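 Postemergence crop selectivity test on pot-grown plants in a greenhouse, in clay soil (pH 6.5, 1.7% organic matter, CEC 12.9 cmol/kg). Stock was diluted with water and sprayed at 60, 30, 15 or 7.5 g a.i./ha, in triplicate. Growth inhibition was rated visually against untreated controls after 15 days and given as the triplicate mean percentage.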

Setaria viridis [10] = assay: Pre-emergence herbicidal activity against Setaria viridis (green foxtail) assessed as growth inhibition at 15 g.a.i./ha applied 24 hr after seeds were sown measured after 15 days; assay type: functional; conditions: read-out: GI; summary of the method: as §1
Echinochloa crus-galli [11] = assay: Pre-emergence herbicidal activity against Echinochloa crus-galli (barnyard grass) assessed as growth inhibition at 37.5 g.a.i./ha applied 24 hr after seeds were sown measured after 15 days; assay type: functional; conditions: read-out: GI; summary of the method: as §1
Amaranthus spinosus [12] = assay: Post-emergence herbicidal activity against Amaranthus spinosus assessed as growth inhibition at 7.5 g.a.i./ha applied at two-leaf stage measured after 15 days; assay type: functional; conditions: 360 h, read-out: GI; summary of the method: as §2
Chenopodium album [13] = assay: Pre-emergence herbicidal activity against Chenopodium album assessed as growth inhibition at 7.5 g.a.i./ha applied 24 hr after seeds were sown measured after 15 days; assay type: functional; conditions: read-out: GI; summary of the method: as §1
Echinochloa crus-galli [14] = assay: Post-emergence herbicidal activity against Echinochloa crus-galli (barnyard grass) assessed as growth inhibition at 15 g.a.i./ha applied at one-leaf stage measured after 15 days; assay type: functional; conditions: 360 h, read-out: GI; summary of the method: as §2
Amaranthus spinosus [15] = assay: Pre-emergence herbicidal activity against Amaranthus spinosus assessed as growth inhibition at 37.5 g.a.i./ha applied 24 hr after seeds were sown measured after 15 days; assay type: functional; conditions: read-out: GI; summary of the method: as §1
Setaria viridis [16] = assay: Pre-emergence herbicidal activity against Setaria viridis (green foxtail) assessed as growth inhibition at 37.5 g.a.i./ha applied 24 hr after seeds were sown measured after 15 days; assay type: functional; conditions: read-out: GI; summary of the method: as §1
Glycine max [17] = assay: Phytotoxicity against Glycine max (soybean) assessed as growth inhibition at 37.5 g.a.i/ha pre-emergent application measured after 15 days by greenhouse crop selectivity assay; assay type: organism-based; conditions: in vivo, other, 360 h; summary of the method: as §3
[18] = test system: Brassica rapa subsp. oleifera; assay: Phytotoxicity against Brassica rapa subsp. oleifera assessed as growth inhibition at 37.5 g.a.i/ha pre-emergent application measured after 15 days by greenhouse crop selectivity assay; assay type: functional; conditions: pre-emergence, 360 h, read-out: GI; summary of the method: as §4
Glycine max [19] = assay: Phytotoxicity against Glycine max (soybean) assessed as growth inhibition at 7.5 to 60 g.a.i/ha post-emergent application measured after 15 days by greenhouse crop selectivity assay; assay type: organism-based; conditions: in vivo, other, 360 h; summary of the method: as §5
Digitaria sanguinalis [20] = assay: Post-emergence herbicidal activity against Digitaria sanguinalis (hairy crabgrass) assessed as growth inhibition at 7.5 g.a.i./ha applied at one-leaf stage measured after 15 days; assay type: functional; conditions: 360 h, read-out: GI; summary of the method: as §2
Digitaria sanguinalis [21] = assay: Pre-emergence herbicidal activity against Digitaria sanguinalis (hairy crabgrass) assessed as growth inhibition at 15 g.a.i./ha applied 24 hr after seeds were sown measured after 15 days; assay type: functional; conditions: read-out: GI; summary of the method: as §1
Gossypium [22] = assay: Phytotoxicity against Gossypium (cotton) assessed as growth inhibition at 75 g.a.i/ha pre-emergent application measured after 15 days by greenhouse crop selectivity assay; assay type: organism-based; conditions: in vivo, other, 360 h; summary of the method: as §3
Zea mays = assay: Phytotoxicity against Zea mays (maize) assessed as growth inhibition at 75 g.a.i/ha pre-emergent application measured after 15 days by greenhouse crop selectivity assay; assay type: organism-based; conditions: in vivo, other, 360 h; summary of the method: as §3
Glycine max [23] = assay: Phytotoxicity against Glycine max (soybean) assessed as growth inhibition at 300 g.a.i/ha pre-emergent application measured after 15 days by greenhouse crop selectivity assay; assay type: organism-based; conditions: in vivo, other, 360 h; summary of the method: as §3
Triticum aestivum = assay: Phytotoxicity against Triticum aestivum (wheat) assessed as growth inhibition at 37.5 g.a.i/ha pre-emergent application measured after 15 days by greenhouse crop selectivity assay; assay type: organism-based; conditions: in vivo, other, 360 h; summary of the method: as §3

SMILES	inhibition of growth at 75 g/ha (Abutilon theophrasti [1]) [%]	inhibition of growth at 7.5 g/ha (Abutilon theophrasti [2]) [%]	inhibition of growth at 37.5 g/ha (Abutilon theophrasti [3]) [%]	inhibition of growth at 37.5 g/ha (Setaria viridis [4]) [%]	growth inhibition (GI) (Gossypium [5])	inhibition of growth at 150 g/ha [6] [%]	inhibition of growth at 75 g/ha (Chenopodium album [7]) [%]	inhibition of growth at 37.5 g/ha (Abutilon theophrasti [8]) [%]	inhibition of growth at 75 g/ha (Amaranthus) [%]	inhibition of growth at 7.5 g/ha (Setaria viridis [9]) [%]	Activity (Arachis hypogaea)	inhibition of growth at 15 g/ha (Setaria viridis [10]) [%]	inhibition of growth at 37.5 g/ha (Echinochloa crus-galli [11]) [%]	inhibition of growth at 7.5 g/ha (Amaranthus spinosus [12]) [%]	inhibition of growth at 7.5 g/ha (Chenopodium album [13]) [%]	inhibition of growth at 15 g/ha (Echinochloa crus-galli [14]) [%]	inhibition of growth at 37.5 g/ha (Amaranthus spinosus [15]) [%]	inhibition of growth at 37.5 g/ha (Setaria viridis [16]) [%]	growth inhibition (GI) (Glycine max [17])	inhibition of growth at 37.5 g/ha [18] [%]	other results
C#CCN1C(=O)COc2cc(F)c(N3C(=O)C4=C(CCCC4)C3=O)cc21 [FLUMIOXAZIN]	> 80	50	100	95	Not Active	> 10	> 80	100	> 80	0	Toxic	50	70	100	100	70	100	80	Not Active	> 10	Activity (Glycine max [19]): Toxic; inhibition of growth at 7.5 g/ha (Digitaria sanguinalis [20]): 80%; inhibition of growth at 15 g/ha (Digitaria sanguinalis [21]): 50%; growth inhibition (GI) (Gossypium [22]): Not Active
COC(=O)C(C)N1C(=O)C(C)Oc2cc(F)c(N3C(=O)C4=C(CCCC4)C3=O)cc21 (stereo not given)	> 80	50	70	80	Not Active	> 10	> 80	100	> 80	0	Toxic	10	80	100	100	30	100	80	Not Active	> 10	growth inhibition (GI) (Zea mays): Not Active; growth inhibition (GI) (Glycine max [23]): Not Active; growth inhibition (GI) (Triticum aestivum): Not Active; Activity (Glycine max [19]): Toxic; inhibition of growth at 7.5 g/ha (Digitaria sanguinalis [20]): 10%; inhibition of growth at 15 g/ha (Digitaria sanguinalis [21]): 10%; growth inhibition (GI) (Gossypium [22]): Not Active
CCOC(=O)C(CC)N1C(=O)C(C)Oc2cc(F)c(N3C(=O)C4=C(CCCC4)C3=O)cc21 (stereo not given)	> 80	0	70	70	Not Active	> 10	> 80	100	> 80	0	Toxic	0	0	100	100	0	100	0	Not Active	> 10	growth inhibition (GI) (Zea mays): Not Active; growth inhibition (GI) (Glycine max [23]): Not Active; growth inhibition (GI) (Triticum aestivum): Not Active; Activity (Glycine max [19]): Toxic; inhibition of growth at 7.5 g/ha (Digitaria sanguinalis [20]): 40%; inhibition of growth at 15 g/ha (Digitaria sanguinalis [21]): 0%; growth inhibition (GI) (Gossypium [22]): Not Active
CCOC(=O)C(C)N1C(=O)C(C)Oc2cc(F)c(N3C(=O)C4=C(CCCC4)C3=O)cc21 (stereo not given)	> 80	0	20	50	Not Active	> 10	> 80	100	> 80	0	Toxic	40	30	100	100	30	100	60	Not Active	> 10	growth inhibition (GI) (Zea mays): Not Active; growth inhibition (GI) (Glycine max [23]): Not Active; growth inhibition (GI) (Triticum aestivum): Not Active; Activity (Glycine max [19]): Toxic; inhibition of growth at 7.5 g/ha (Digitaria sanguinalis [20]): 20%; inhibition of growth at 15 g/ha (Digitaria sanguinalis [21]): 40%; growth inhibition (GI) (Gossypium [22]): Not Active
